The nature of data set [1]: Electrochemical behavior of the compound assessed as reduction potential peak by measuring […] current in DMSO using Ag/AgCl reference electrode by cyclic voltammetry. It counts as physicochemical.
A further data set relates to A549. The data set is described as follows: Anticancer activity against human A549 cells assessed as inhibition of cell growth incubated for 48 hrs by MTT assay. To be noted: A549, 48 h. The data set is classed as functional, cell-based. The gist of the method:
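A549 cells were seeded in 96-well plates and held overnight at 37°C, 95% humidity, 5% CO₂. Compounds came from DMSO stock dilution series and were added at 100, 50, 25, 12.5, 6.25 and 3.125 μg/mL for 48 hrs. Wells were PBS-washed, given MTT for 4h at 37°C, and formazan was dissolved in DMSO. A570 was read, and survival was taken as mean test OD over mean negative-control OD ×100.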
A general note: Tetrazolium assays rely on reduction of a dye to a coloured formazan, in cell work by metabolically active cells.

Data set [2] can be described thus: Electrochemical behavior of the compound assessed as oxidation potential peak by measuring […] current in DMSO using Ag/AgCl reference electrode by cyclic voltammetry. It counts as physicochemical.

This is an account of results in ChEMBL document CHEMBL5104212, “Green synthesis of 3-methyl-4-(hetero)aryl methylene isoxazole-5(4H)-ones using WEOFPA/glycerol: evaluation of anticancer and electrochemical behaviour properties” (RSC Med Chem, 2022).

As to `CC1=NOC(=O)/C1=C/c1cn(-c2ccccc2)cc1-c1ccccc1`, the outcome in data set [1] and in data set [2] was Active. The IC50 in the data set on A549 was determined as 12.3 µM.

Take `CC1=NOC(=O)C1Cc1cccs1` (stereo not given): the outcome in data set [1] and in data set [2] was Active. The IC50 in the data set with A549 was 14.2 µM.

Take `COc1cccc2c1C(=O)c1c(O)c3c(c(O)c1C2=O)C[C@@](O)(C(=O)CO)C[C@@H]3O[C@H]1C[C@H](N)[C@H](O)[C@H](C)O1` [DOXORUBICIN]: the IC50 with A549 is 8.73 µM.

`CC1=NOC(=O)/C1=C/c1c(Cl)[nH]c2ccccc12`: the outcome in data set [1] and in data set [2] was Active. The IC50 in the data set with A549 was found to be 8.99 µM.

Consider `COc1ccc(/C=C2/C(=O)ON=C2C)cc1OC`, for which the outcome in data set [1] and in data set [2] was Active. In addition, the half-inhibitory concentration (IC50) in the data set with A549 stood at 59.2 µM.

As for `CC1=NOC(=O)/C1=C/c1c[nH]c2ccccc12`, the outcome in data set [1] and in data set [2] was Active. Moreover, in the data set on A549, the IC50 stood at 107 µM.

In the case of `CC1=NOC(=O)/C1=C/c1c(-c2ccccc2)[nH]c2ccccc12`, the result in data set [1] and in data set [2] was Active. The IC50 with A549 was 37.4 µM.

With `CC1=NOC(=O)/C1=C/c1ccc[nH]1`, the outcome in data set [1] and in data set [2] was Active. Further, the IC50 in the data set on A549 was found to be 183 µM.

Consider `CC1=NOC(=O)/C1=C/c1c(O)ccc2ccccc12`, for which the result in data set [1] and in data set [2] was Active. Also, the IC50 with A549 was 22.8 µM.

For orientation: IC50 means the concentration at which inhibition is half-maximal.
